Assays:
[1] = biological target: CYP3A4 (Homo sapiens, UniProt P08684); assay: CYP inhibition in human liver microsomes; format: in vitro ADME; settings: 1 or 10 μM test article, 20 min, 37°C
In short: (§1)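 Pooled human liver microsomes (0.5 mg/mL), 2.5 mM NADPH, 3.3 mM MgCl₂, 0.1 M phosphate pH 7.4, 0.3% DMSO, probe cocktail near Km: phenacetin 25 μM (1A2), bupropion 25 μM (2B6), diclofenac 10 μM (2C9), mephenytoin 20 μM (2C19), bufuralol 10 μM (2D6), testosterone 50 μM and midazolam 4 μM (3A4). Cold acetonitrile quench; LC-MS/MS metabolite peak-area ratio over mean control ×100; n = 3.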

[2] = Stability in acidic aqueous buffered solutions; format: physicochemical; settings: for stability in acidic buffer: 48 h, 25°C/60%RH
In short: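 Test compound at 10 mg/mL was held in USP buffers: hydrochloric acid (pH 1.40), acetate (pH 4.50) and phosphate (pH 6.80). Incubation was at 25°C/60% RH in sealed, light-protected glass vials. Aliquots taken at 1, 3, 6, 24 and 48 h were diluted 10-fold and analysed by LC-MS, as for the microsomal stability samples.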

[3] = biological target: CYP2C9 (Homo sapiens, UniProt P11712); assay: CYP inhibition in human liver microsomes; format: in vitro ADME; settings: 1 or 10 μM test article, 20 min, 37°C
In short: as §1

[4] = Stability in plasma; format: in vitro ADME; settings: mouse plasma diluted 1:1 with PBS, 15 μM, up to 1 h, 37°C
[5] = Stability in plasma; format: in vitro ADME; settings: human plasma diluted 1:1 with PBS, 15 μM, up to 1 h, 37°C
[6] = orally administered, 225 mg/kg; cited from earlier work
[7] = Stability in plasma; format: in vitro ADME; settings: rat plasma diluted 1:1 with PBS, 15 μM, up to 1 h, 37°C
[8] = Permeability through Transwell plate not containing Caco-2 cells; format: in vitro ADME; settings: 24-well Transwell plate not containing Caco-2 cells
In short: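 This run repeated the Caco-2 bi-directional protocol in a Transwell plate without cells. Test compound (10 and 50 μM final) in HBSS, pH 7.4, was placed in duplicate wells for each direction. Receiver aliquots were taken at 30, 60, 90 and 120 min into 10 mM EDTA and replaced with fresh medium. Donor wells were sampled at start and end for recovery. Analysis was LC-MS/MS (positive ESI, MRM), and Papp was calculated from dQ/dt, receiver volume, membrane area and initial concentration.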

[9] = tested on: Caco-2 cells; assay: Bi-directional permeability study using Caco-2 cells; settings: for % Recovery of Test Article A–B (mean) / % Recovery of Test Article B-A (mean): end of experiment
[10] = biological target: T1, CYP1A2 (Homo sapiens, UniProt P05177); assay: CYP inhibition in human liver microsomes; format: in vitro ADME; settings: 1 or 10 μM test article, 20 min, 37°C
T1 sequence (P05177 1-516): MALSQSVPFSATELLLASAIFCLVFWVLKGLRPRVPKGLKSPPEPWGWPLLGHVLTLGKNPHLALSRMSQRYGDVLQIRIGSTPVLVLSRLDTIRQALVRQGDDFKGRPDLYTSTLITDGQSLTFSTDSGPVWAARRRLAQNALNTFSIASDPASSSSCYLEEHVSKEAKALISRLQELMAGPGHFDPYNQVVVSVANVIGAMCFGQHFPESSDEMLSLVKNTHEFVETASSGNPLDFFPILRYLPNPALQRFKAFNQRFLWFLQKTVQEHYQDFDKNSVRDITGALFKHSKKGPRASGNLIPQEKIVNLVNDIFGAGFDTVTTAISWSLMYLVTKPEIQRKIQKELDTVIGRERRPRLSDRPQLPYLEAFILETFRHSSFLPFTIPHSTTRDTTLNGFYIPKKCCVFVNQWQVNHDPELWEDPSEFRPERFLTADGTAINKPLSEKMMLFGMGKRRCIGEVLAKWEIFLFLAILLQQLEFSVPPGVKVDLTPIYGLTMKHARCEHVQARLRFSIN
In short: as §1

[11] = Stability in simulated gastric fluid; format: in vitro ADME; settings: SGF pH 1.2 with pepsin, 37°C, 60 min
In short: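 Simulated gastric fluid (pH 1.2) contained 3.2 g/L porcine pepsin, 2 g/L NaCl and 8 mL/L 6 N HCl, stored at 2–8°C and pre-warmed to 37°C. […] Reactions were stopped with 0.1 M sodium carbonate and chilled acetonitrile containing ¹³C internal standard, filtered, and analysed by LC-MS; content is expressed relative to initial.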

[12] = Metabolic stability using pooled human liver microsomes; format: in vitro ADME; settings: 10 and 50 μM, active microsomes, up to 60 min, 37°C
[13] = biological target: CYP2D6 (Homo sapiens, UniProt P10635); assay: CYP inhibition in human liver microsomes; format: in vitro ADME; settings: 1 or 10 μM test article, 20 min, 37°C
In short: as §1

[14] = biological target: CYP2C19 (Homo sapiens, UniProt P33261); assay: CYP inhibition in human liver microsomes; format: in vitro ADME; settings: 1 or 10 μM test article, 20 min, 37°C
In short: as §1

[15] = tested on: human plasma proteins; assay: Plasma protein binding by gel filtration; format: in vitro ADME; settings: 2 h, 37°C
In short: (§2)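 Test compound (2.65, 13.3 and 40.0 μM final) was incubated in plasma for 2 h at 37°C. Bound compound was separated on Sephadex G-25 by spin filtration (5 min, 200 × g). Eluates were run in duplicate: EDTA addition, chloroform:methanol extraction, acetonitrile precipitation, then LC-MS/MS (MRM 751 → 195, positive ESI) against 15 plasma standards from 0 to 66.7 μM. Eluate concentration was corrected for protein dilution, measured by microbiuret against BSA standards. % bound = corrected/total (mean ± SD, n = 3).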

[16] = Stability in plasma; format: in vitro ADME; settings: dog plasma diluted 1:1 with PBS, 15 μM, up to 1 h, 37°C
[17] = tested on: dog plasma proteins; assay: Plasma protein binding by gel filtration; format: in vitro ADME, beagle dog; settings: 2.7, 13.3 and 40.0 μM, 2 h, 37°C
In short: as §2

[18] = biological target: T2, CYP2B6 (Homo sapiens, UniProt P20813); assay: CYP inhibition in human liver microsomes; format: in vitro ADME; settings: 1 or 10 μM test article, 20 min, 37°C
T2 sequence (P20813 1-491): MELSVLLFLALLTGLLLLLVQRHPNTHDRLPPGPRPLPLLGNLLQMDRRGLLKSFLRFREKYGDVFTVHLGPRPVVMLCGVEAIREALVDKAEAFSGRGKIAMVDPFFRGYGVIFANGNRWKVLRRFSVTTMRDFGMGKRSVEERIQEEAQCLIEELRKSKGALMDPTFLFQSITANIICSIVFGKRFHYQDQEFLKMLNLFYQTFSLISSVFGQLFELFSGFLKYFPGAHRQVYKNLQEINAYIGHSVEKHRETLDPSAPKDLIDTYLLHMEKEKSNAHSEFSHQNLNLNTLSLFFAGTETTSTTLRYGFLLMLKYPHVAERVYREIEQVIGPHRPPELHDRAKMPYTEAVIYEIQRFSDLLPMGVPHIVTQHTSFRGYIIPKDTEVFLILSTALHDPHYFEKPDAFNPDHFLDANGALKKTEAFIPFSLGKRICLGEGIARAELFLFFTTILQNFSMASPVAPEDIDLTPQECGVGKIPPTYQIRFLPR
In short: as §1

[19] = tested on: rat plasma proteins; assay: Plasma protein binding by gel filtration; format: in vitro ADME, Sprague Dawley rat; settings: 2 h, 37°C
In short: as §2

[20] = tested on: P-gp; assay: Bi-directional permeability study using Caco-2 cells; settings: human; for Papp A→B at 120 min, 1 μM: Caco-2, pH 6, Papp A–B (mean); for Papp B→A at 120 min, 1 μM: Caco-2, pH 7.4, Papp B-A (mean)
[21] = negative control; cited from earlier work

CYP3A4, sequence (P08684 whole entry): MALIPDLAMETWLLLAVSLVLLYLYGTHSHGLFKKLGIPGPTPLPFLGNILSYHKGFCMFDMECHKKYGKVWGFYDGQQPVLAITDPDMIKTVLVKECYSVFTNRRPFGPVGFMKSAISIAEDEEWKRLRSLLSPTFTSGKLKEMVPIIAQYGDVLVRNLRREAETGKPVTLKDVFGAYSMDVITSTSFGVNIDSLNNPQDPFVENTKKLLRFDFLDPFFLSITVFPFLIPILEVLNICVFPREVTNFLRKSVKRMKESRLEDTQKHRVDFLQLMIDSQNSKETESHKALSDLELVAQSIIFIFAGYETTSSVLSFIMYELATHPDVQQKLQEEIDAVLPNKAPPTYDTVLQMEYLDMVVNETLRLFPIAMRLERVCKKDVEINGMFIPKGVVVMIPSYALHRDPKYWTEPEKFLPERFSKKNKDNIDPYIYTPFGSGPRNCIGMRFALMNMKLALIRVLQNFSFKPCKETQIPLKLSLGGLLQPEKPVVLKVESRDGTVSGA
CYP2C19, sequence (P33261 whole entry): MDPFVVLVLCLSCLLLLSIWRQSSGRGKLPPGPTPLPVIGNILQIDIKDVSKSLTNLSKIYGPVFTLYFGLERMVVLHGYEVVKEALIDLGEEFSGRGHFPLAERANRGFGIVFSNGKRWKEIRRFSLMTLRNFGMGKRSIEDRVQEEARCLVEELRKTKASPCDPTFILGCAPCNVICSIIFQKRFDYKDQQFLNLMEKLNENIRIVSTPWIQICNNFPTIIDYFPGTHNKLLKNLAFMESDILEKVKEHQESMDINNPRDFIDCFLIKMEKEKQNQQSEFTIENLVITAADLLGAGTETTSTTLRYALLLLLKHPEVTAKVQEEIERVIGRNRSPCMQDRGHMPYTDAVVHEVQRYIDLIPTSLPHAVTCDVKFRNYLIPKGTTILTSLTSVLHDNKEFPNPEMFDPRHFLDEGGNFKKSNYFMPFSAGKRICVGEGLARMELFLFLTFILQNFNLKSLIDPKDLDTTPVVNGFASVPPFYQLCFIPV
CYP2C9, sequence (P11712 whole entry): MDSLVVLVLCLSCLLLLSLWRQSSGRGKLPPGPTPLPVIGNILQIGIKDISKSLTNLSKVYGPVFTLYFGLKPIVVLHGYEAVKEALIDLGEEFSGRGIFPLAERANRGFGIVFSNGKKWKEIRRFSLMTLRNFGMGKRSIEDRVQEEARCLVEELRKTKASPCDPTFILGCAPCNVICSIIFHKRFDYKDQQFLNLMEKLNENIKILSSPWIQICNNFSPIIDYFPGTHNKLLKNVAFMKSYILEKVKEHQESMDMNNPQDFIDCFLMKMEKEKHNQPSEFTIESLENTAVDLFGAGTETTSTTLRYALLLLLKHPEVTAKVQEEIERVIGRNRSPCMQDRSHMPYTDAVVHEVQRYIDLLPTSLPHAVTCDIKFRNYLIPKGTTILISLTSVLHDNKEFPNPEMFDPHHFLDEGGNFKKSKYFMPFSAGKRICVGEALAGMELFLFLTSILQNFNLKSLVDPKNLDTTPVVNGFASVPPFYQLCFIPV
CYP2D6, sequence (P10635 whole entry): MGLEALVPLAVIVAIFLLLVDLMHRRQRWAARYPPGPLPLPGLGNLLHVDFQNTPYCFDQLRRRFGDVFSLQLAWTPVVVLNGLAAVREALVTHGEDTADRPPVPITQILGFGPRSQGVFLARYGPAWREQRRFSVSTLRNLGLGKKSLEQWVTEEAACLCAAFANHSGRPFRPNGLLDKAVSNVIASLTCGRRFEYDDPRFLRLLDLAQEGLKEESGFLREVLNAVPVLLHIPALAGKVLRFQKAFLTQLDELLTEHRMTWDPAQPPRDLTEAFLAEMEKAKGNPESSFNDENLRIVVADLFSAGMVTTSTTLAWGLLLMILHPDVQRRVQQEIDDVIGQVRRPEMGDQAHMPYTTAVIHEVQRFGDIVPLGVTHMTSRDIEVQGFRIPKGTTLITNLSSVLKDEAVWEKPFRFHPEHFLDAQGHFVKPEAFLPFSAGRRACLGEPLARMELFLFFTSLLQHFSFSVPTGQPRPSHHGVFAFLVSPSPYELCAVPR

Structure (SMILES): O=C(NCCCN(CCCCN(CCCNC(=O)c1cccc(=O)n1O)C(=O)c1cccc(=O)n1O)C(=O)c1cccc(=O)n1O)c1cccc(=O)n1O [3,4,3-LI(1,2-HOPO)]
- % CYP activity relative to control [1]: none of the CYP isoforms were significantly influenced
- stability in acidic buffer ([2]; acetate buffer USP pH 4.50, 10 mg/mL): stable
- stability in acidic buffer ([2]; hydrochloric acid buffer USP pH 1.40, 10 mg/mL): stable
- stability in hydrochloric acid buffer without pepsin ([2]; pH 1.4, 3 h): stable
- stability in acidic buffer ([2]; phosphate buffer USP pH 6.80, 10 mg/mL): stable
- % CYP activity relative to control [3]: none of the CYP isoforms were significantly influenced
- stability in plasma (% of test article remaining) [4]: No degradation
- stability in plasma (% of test article remaining) [5]: No degradation
- plasma concentration [6]: less than 2 μg/mL
- stability in plasma (% of test article remaining) [7]: No degradation
- permeation of the Transwell membrane in the absence of Caco-2 cells [8]: detectable levels
- % Recovery of Test Article A–B (mean) ([9]; 10 μM + 100 μM ketoconazole): 120.6%
- % Recovery of Test Article B-A (mean) ([9]; 10 μM + 100 μM ketoconazole): 90.3%
- % Recovery of Test Article A–B (mean) ([9]; 10 μM): 112.2%
- % Recovery of Test Article B-A (mean) ([9]; 10 μM): 87.2%
- % Recovery of Test Article A–B (mean) ([9]; 50 μM + 100 μM ketoconazole): 114.9%
- % Recovery of Test Article B-A (mean) ([9]; 50 μM + 100 μM ketoconazole): 85.7%
- % Recovery of Test Article A–B (mean) ([9]; 50 μM): 105.5%
- % Recovery of Test Article B-A (mean) ([9]; 50 μM): 97.6%
- concentration in the receiving wells ([9]; 10 and 50 μM solutions, lower limit of quantitation): < 0.5 µM
- permeability across the Caco-2 monolayer ([9]; bi-directional, 10 and 50 μM): not permeable
- % CYP activity relative to control [10]: none of the CYP isoforms were significantly influenced
- % of the initial content remained in simulated gastric fluid ([11]; 1 μM): 76%
- % of the initial content remained in simulated gastric fluid ([11]; 10 μM): 72%
- % of test article remaining (metabolic stability) [12]: no loss of parent test article
- % CYP activity relative to control [13]: none of the CYP isoforms were significantly influenced
- % CYP activity relative to control [14]: none of the CYP isoforms were significantly influenced
- % protein-bound ([15]; 2.65 μM): below the lower limit of quantitation
- extent of plasma protein binding (rank among species) ([15]; 2.7, 13.3 and 40.0 μM): intermediate
- stability in plasma (% of test article remaining) [16]: No degradation
- extent of plasma protein binding (rank among species) [17]: greatest
- % CYP activity relative to control [18]: none of the CYP isoforms were significantly influenced
- % protein-bound ([19]; 2.65 μM): below the lower limit of quantitation
- extent of plasma protein binding (rank among species) ([19]; 2.7, 13.3 and 40.0 μM): lowest

Structure (SMILES): C[C@H]1O[C@@H](O[C@H]2[C@@H](O)C[C@H](O[C@H]3[C@@H](O)C[C@H](O[C@H]4CC[C@@]5(C)[C@H](CC[C@@H]6[C@@H]5C[C@@H](O)[C@]5(C)[C@@H](C7=CC(=O)OC7)CC[C@]65O)C4)O[C@@H]3C)O[C@@H]2C)C[C@H](O)[C@@H]1O [digoxin, reference compound]
- Papp A→B at 120 min, 1 μM ([20]; 1 μM + 100 μM ketoconazole): 37 nm/s
- Papp A→B at 120 min, 1 μM ([20]; 1 μM, control): 31 nm/s
- Papp B→A at 120 min, 1 μM ([20]; 1 μM + 100 μM ketoconazole): 18 nm/s
- Papp B→A at 120 min, 1 μM ([20]; 1 μM, control): 86 nm/s

Structure (SMILES): CC(C)NCC(O)COc1cccc2ccccc12 (stereo not drawn) [propranolol]
- stability in gastric fluid [21]: stable

Source: paper PMC4390475 (Journal of pharmaceutical sciences, 2015)
